{"source": "ChEMBL document CHEMBL1926530", "about": "“Novel pyrazolo[1,5-a]pyridines as p110α-selective PI3 kinase inhibitors: Exploring the benzenesulfonohydrazide SAR” (Bioorg Med Chem, 2012)", "key": {"[1]": {"molecular_target": "Phosphatidylinositol 4,5-bisphosphate 3-kinase catalytic subunit alpha isoform (Homo sapiens, UniProt P42336)", "sequence (P42336 whole entry, canonical isoform)": "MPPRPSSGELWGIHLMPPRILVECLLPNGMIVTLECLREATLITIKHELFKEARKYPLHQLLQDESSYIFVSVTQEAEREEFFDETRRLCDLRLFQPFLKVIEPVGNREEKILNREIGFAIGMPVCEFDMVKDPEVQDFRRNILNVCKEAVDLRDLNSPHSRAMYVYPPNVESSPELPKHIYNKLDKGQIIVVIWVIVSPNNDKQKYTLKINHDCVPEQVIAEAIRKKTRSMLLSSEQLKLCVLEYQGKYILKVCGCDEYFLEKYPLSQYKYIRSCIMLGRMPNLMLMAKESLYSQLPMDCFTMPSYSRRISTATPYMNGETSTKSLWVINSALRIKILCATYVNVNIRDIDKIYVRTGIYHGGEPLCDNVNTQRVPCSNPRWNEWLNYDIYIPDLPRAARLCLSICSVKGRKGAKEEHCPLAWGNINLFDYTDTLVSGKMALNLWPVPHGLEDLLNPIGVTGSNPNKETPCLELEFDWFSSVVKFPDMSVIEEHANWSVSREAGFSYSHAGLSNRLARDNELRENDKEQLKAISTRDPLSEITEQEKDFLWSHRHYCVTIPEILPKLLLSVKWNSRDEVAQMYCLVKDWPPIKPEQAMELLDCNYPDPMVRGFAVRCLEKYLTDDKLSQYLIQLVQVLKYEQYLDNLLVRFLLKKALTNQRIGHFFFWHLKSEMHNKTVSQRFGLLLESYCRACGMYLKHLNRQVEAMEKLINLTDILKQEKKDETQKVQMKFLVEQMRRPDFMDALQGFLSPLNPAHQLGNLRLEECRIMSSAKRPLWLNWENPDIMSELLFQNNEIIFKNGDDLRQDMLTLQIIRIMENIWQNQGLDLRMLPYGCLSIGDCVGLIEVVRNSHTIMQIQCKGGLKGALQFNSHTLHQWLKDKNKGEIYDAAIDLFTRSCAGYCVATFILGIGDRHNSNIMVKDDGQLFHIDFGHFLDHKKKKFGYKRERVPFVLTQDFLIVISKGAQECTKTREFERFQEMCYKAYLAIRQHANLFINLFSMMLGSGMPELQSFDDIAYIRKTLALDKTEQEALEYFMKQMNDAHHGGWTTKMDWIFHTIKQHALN", "assay": "Inhibition of recombinant PI3K p110alpha using L-alpha-phosphatidylinositol as substrate and [gamma33P]ATP after 60 mins by thin layer chromatographic technique", "procedure,_shortened": "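In-house recombinant enzyme (0.1 µg) with L-α-phosphatidylinositol in 40 mM Tris-HCl pH 7.4, 200 mM NaCl, 1 mM EDTA; DMSO 1% final. Started with 5 mM MgCl₂, 100 µM ATP plus [γ-³³P]ATP; 1 h at room temperature, stopped with 1 M HCl. Lipids extracted, separated by TLC, phosphorimaged. Nine inhibitor concentrations; two experiments, IC50 averaged.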"}, "[2]": {"assay": "Cytotoxicity against human NZB5 cells assessed as inhibition of [3H]thymidine incorporation measured after 5 days", "type": "functional, cell-based", "procedure,_shortened": "(§1)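 Early-passage lines grown in α-MEM with insulin, transferrin, selenite and 5% FBS. Wells seeded with 1000 cells; inhibitor in dilution steps up to a maximum of 20. Five days under 5% O₂/5% CO₂/90% N₂, ³H-thymidine added for the last 6 h. Duplicates per dose; fit y = y₀ + ae^−bx; IC50 = 50% reduction in incorporation.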"}, "[3]": {"assay": "Cytotoxicity against human NZOV9 cells harboring PI3K p110alpha Y1021C mutant assessed as inhibition of [3H]thymidine incorporation measured after 5 days", "type": "functional, cell-based", "procedure,_shortened": "as §1"}, "[4]": {"molecular_target": "Phosphatidylinositol 4,5-bisphosphate 3-kinase catalytic subunit alpha isoform (Homo sapiens, UniProt P42336, E545K)", "sequence (P42336 whole entry E545K, canonical isoform)": "as the sequence (P42336 whole entry, canonical isoform) above, with E545K counted along it", "assay": "Inhibition of recombinant PI3K p110alpha E545K mutant using L-alpha-phosphatidylinositol as substrate and [gamma33P]ATP after 60 mins by thin layer chromatographic technique"}, "[5]": {"molecular_target": "T1, Phosphatidylinositol 4,5-bisphosphate 3-kinase catalytic subunit alpha isoform (Homo sapiens, UniProt P42336, H1047R)", "T1 sequence (P42336 whole entry H1047R, canonical isoform)": "as the sequence (P42336 whole entry, canonical isoform) above, with H1047R counted along it", "assay": "Inhibition of recombinant PI3K p110alpha H1047R mutant using L-alpha-phosphatidylinositol as substrate and [gamma33P]ATP after 60 mins by thin layer chromatographic technique"}, "[6]": {"assay": "Inhibition of DNA-PK"}, "[7]": {"molecular_target": "Phosphatidylinositol 4,5-bisphosphate 3-kinase catalytic subunit gamma isoform (Homo sapiens, UniProt P48736)", "assay": "Inhibition of PI3K p110gamma"}, "[8]": {"molecular_target": "Dual specificity mitogen-activated protein kinase kinase 1 (Homo sapiens) (UniProt Q02750)", "sequence (Q02750 whole entry)": "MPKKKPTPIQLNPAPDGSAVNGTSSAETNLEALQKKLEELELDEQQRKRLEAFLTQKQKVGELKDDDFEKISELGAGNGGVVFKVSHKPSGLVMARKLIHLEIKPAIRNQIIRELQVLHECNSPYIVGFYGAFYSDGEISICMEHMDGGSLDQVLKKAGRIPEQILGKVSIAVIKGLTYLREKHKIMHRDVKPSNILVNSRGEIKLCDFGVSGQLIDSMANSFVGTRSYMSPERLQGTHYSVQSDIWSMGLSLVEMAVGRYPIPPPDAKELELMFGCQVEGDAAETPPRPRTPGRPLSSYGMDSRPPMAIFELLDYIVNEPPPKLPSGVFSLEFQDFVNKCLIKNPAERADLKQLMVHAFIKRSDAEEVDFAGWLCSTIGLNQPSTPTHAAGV", "assay": "Inhibition of MKK1 assessed as residual activity at 1 uM"}, "[9]": {"molecular_target": "Dual specificity mitogen-activated protein kinase kinase 1 (Homo sapiens) (UniProt Q02750)", "assay": "Inhibition of MKK1 assessed as residual activity at 10 uM"}, "[10]": {"molecular_target": "Mitogen-activated protein kinase 14 (Homo sapiens) (UniProt Q16539)", "sequence (Q16539 whole entry)": "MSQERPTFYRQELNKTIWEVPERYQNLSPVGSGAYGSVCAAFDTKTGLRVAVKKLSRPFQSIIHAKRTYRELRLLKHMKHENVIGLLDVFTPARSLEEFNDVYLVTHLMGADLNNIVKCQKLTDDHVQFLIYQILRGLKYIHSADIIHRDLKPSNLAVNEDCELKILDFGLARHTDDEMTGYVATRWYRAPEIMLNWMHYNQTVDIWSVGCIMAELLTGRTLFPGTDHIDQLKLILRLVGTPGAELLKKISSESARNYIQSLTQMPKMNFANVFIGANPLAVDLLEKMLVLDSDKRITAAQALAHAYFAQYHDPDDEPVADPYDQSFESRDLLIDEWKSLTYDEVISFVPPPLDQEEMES", "assay": "Inhibition of p38alpha assessed as residual activity at 1 uM"}, "[11]": {"molecular_target": "Mitogen-activated protein kinase 14 (Homo sapiens) (UniProt Q16539)", "assay": "Inhibition of p38alpha assessed as residual activity at 10 uM"}, "[12]": {"molecular_target": "Ribosomal protein S6 kinase alpha-1 (Homo sapiens) (UniProt Q15418)", "assay": "Inhibition of RSK1 assessed as residual activity at 1 uM"}, "[13]": {"molecular_target": "High affinity nerve growth factor receptor (Homo sapiens) (UniProt P04629)", "assay": "Inhibition of TrkA assessed as residual activity at 10 uM"}, "[14]": {"assay": "Inhibition of PKA assessed as residual activity at 1 uM"}, "[15]": {"molecular_target": "Insulin receptor (Homo sapiens) (UniProt P06213)", "sequence (P06213 28-758 limits assumed)": "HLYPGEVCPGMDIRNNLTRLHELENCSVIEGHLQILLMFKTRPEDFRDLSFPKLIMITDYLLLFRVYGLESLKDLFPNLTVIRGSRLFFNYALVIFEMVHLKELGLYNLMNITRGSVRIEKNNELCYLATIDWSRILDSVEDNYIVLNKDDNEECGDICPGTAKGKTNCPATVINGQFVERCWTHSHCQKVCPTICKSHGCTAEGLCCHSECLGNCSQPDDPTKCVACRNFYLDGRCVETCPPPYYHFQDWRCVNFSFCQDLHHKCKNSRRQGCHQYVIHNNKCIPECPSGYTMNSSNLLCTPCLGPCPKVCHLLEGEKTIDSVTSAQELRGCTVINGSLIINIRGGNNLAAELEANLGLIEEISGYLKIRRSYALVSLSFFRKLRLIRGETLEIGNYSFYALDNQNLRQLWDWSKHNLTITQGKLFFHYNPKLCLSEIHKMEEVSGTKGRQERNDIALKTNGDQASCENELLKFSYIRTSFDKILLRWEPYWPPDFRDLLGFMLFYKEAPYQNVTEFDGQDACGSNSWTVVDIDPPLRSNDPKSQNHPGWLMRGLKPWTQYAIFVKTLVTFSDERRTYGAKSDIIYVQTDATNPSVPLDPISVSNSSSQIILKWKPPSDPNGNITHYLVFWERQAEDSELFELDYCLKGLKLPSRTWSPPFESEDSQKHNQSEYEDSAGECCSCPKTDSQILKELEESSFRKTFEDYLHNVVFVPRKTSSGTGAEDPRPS", "sequence (P06213 763-1382 limits assumed)": "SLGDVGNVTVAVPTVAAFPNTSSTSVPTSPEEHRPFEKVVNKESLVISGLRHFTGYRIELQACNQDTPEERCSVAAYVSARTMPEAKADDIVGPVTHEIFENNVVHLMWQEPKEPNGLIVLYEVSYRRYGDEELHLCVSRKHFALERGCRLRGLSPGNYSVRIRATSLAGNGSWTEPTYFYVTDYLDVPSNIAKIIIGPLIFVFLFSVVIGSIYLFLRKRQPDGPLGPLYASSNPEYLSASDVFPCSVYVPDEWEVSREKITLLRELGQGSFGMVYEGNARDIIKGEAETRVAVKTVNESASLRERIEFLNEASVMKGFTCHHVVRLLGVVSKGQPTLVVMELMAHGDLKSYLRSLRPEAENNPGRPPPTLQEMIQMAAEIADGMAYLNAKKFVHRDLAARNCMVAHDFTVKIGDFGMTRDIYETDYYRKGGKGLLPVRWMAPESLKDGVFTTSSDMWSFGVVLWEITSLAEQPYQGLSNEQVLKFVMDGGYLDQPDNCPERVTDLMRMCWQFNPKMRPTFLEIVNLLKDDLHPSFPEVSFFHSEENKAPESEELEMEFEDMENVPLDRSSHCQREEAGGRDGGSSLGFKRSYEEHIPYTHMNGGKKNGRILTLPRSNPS", "assay": "Inhibition of IR assessed as residual activity at 1 uM"}, "[16]": {"molecular_target": "Insulin receptor (Homo sapiens) (UniProt P06213)", "assay": "Inhibition of IR assessed as residual activity at 10 uM"}, "[17]": {"molecular_target": "Misshapen-like kinase 1 (Homo sapiens) (UniProt Q8N4C8)", "sequence (Q8N4C8 whole entry, looked up)": "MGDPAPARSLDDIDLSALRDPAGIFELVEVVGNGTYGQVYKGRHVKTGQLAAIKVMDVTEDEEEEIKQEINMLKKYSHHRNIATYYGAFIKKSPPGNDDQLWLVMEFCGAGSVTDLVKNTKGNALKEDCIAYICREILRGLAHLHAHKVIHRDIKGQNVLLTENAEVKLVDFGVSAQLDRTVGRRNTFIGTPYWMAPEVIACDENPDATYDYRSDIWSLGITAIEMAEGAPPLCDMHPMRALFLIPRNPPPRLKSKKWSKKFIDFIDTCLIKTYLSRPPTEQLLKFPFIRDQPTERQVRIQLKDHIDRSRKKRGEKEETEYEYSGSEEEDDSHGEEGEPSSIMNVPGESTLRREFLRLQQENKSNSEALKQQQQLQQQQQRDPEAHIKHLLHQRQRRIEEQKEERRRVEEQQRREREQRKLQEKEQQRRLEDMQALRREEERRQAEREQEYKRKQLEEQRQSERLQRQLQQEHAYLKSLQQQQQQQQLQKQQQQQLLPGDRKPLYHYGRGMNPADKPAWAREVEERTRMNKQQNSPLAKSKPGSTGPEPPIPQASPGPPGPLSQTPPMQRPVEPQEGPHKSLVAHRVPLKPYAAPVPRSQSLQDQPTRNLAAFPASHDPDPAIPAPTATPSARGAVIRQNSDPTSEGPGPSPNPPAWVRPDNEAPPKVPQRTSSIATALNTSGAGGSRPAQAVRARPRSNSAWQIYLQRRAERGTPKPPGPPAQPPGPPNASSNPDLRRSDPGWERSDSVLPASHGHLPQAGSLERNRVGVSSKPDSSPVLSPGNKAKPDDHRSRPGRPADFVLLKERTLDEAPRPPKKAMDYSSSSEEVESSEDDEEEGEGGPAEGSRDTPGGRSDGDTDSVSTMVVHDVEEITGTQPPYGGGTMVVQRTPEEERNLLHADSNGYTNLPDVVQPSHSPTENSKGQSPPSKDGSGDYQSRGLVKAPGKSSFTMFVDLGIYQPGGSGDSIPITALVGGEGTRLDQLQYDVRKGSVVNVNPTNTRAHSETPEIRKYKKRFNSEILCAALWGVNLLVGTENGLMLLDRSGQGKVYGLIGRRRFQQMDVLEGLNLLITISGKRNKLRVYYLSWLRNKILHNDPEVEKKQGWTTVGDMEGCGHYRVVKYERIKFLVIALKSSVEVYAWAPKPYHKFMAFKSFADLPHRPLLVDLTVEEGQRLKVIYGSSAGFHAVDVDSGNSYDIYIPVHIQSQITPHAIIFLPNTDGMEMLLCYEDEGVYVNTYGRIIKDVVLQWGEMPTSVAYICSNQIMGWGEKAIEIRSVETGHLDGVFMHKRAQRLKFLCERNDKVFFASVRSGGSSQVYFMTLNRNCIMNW", "assay": "Inhibition of MINK1 assessed as residual activity at 1 uM"}, "[18]": {"molecular_target": "Misshapen-like kinase 1 (Homo sapiens) (UniProt Q8N4C8)", "assay": "Inhibition of MINK1 assessed as residual activity at 10 uM"}, "[19]": {"system": "Mus musculus", "assay": "Toxicity in Rag1 knockout mouse xenografted with human HCT116 cells assessed as body weight loss at 40 mg/kg, ip QD measured on day 7 relative to untreated control", "type": "organism-based, HCT-116", "set-up": "dose 40 mg/kg, route intraperitoneal", "details": "in vivo", "procedure,_shortened": "(§2)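 Male Rag1−/− mice (age-matched, SPF) inoculated s.c. with 5 × 10⁶ HCT-116 cells in PBS. Dosing started at ~150 mm³ tumours: q.d. i.p. in 7.5% DMSO, 42.5% PEG-400, 20% 2-hydroxypropyl-β-cyclodextrin, 30% water; controls received vehicle. Volume = (L × w²) × π/6, measured three times weekly; bodyweight daily. Treatment stopped if mean weight loss >15%; 1-way ANOVA with Holm–Sidak.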"}, "[20]": {"molecular_target": "T1, Phosphatidylinositol 4,5-bisphosphate 3-kinase catalytic subunit alpha isoform", "assay": "Inhibition of PI3K […] H1047R mutant-mediated PKB phosphorylation at Ser473 in human HCT116 cells after 15 mins by immunoblot analysis", "type": "cell-based, HCT-116", "procedure,_shortened": "(§3)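 HCT-116 cells in MEM alpha with 10% FBS and penicillin/streptomycin, seeded, grown 1 day, then starved overnight serum-free. Inhibitor in DMSO (0.1% final) at varying concentrations for 15 min, then 500 nM insulin for 5 min. Lysates immunoblotted for phospho-PKB at Ser473 or Thr308.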"}, "[21]": {"molecular_target": "T1, Phosphatidylinositol 4,5-bisphosphate 3-kinase catalytic subunit alpha isoform", "assay": "Inhibition of PI3K […] H1047R mutant-mediated PKB phosphorylation at Thr308 in human HCT116 cells after 15 mins by immunoblot analysis", "type": "cell-based, HCT-116", "procedure,_shortened": "as §3"}, "[22]": {"assay": "Tmax in CD1 mouse at 10 mg/kg, ip", "type": "ADME, organism-based", "set-up": "dose 10 mg/kg, route intraperitoneal", "details": "in vivo", "procedure,_shortened": "(§4)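 Age-matched specific pathogen-free male CD-1 mice; single 10 mg/kg i.p. dose in 5% DMSO, 45% PEG-400, 20% 2-hydroxypropyl-β-cyclodextrin, 30% water. Blood sampled at multiple times post-dose; plasma taken after centrifugation (10 min, 6000 rpm, 20 °C). Plasma analysed by LC-MS/MS; parameters from non-compartmental analysis.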"}, "[23]": {"assay": "Cmax in CD1 mouse at 10 mg/kg, ip", "type": "ADME, organism-based", "set-up": "dose 10 mg/kg, route intraperitoneal", "details": "in vivo", "procedure,_shortened": "as §4"}, "[24]": {"assay": "Terminal half life in CD1 mouse at 10 mg/kg, ip", "type": "ADME, organism-based", "set-up": "dose 10 mg/kg, route intraperitoneal", "details": "in vivo, read-out: beta t1/2 (converted)", "procedure,_shortened": "as §4"}, "[25]": {"system": "HCT-116", "assay": "Antitumor activity against human HCT116 cells xenografted in Rag1knockout mouse assessed as tumor growth delay at 40 mg/kg, ip QD measured on day 7 relative to untreated control", "type": "functional", "details": "route intraperitoneal", "procedure,_shortened": "as §2"}, "[26]": {"system": "SK-OV-3", "assay": "Antitumor activity against human SKOV3 cells xenografted in nude NIH3 mouse assessed as tumor growth delay at 30 mg/kg, ip QD administered for 14 days relative to untreated control", "type": "functional", "details": "SK-OV-3, ip, 336 h, route intraperitoneal, read-out: GI", "procedure,_shortened": "(§5)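 Female NIH III nude mice (age-matched, SPF) inoculated s.c. with 5 × 10⁶ SK-OV-3 cells in PBS. Dosing from ~150 mm³ tumours, 30 mg/kg i.p. q.d. for 14 days in 7.5% DMSO/42.5% PEG-400/20% 2-hydroxypropyl-β-cyclodextrin/30% water; vehicle controls. Volume (L × w²) × π/6 three times weekly; bodyweight daily; culled above 20% weight loss; 1-way ANOVA, Holm–Sidak.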"}, "[27]": {"system": "Mus musculus", "assay": "Toxicity in NIH3 mouse xenografted with human SKOV3 cells assessed as body weight loss at 30 mg/kg, ip QD administered for 14 days", "type": "organism-based, SK-OV-3", "set-up": "dose 30 mg/kg, route intraperitoneal", "details": "in vivo, 336 h", "procedure,_shortened": "as §5"}}, "data": [{"smiles": "Cc1ccc([N+](=O)[O-])cc1S(=O)(=O)N(CCO)/N=C/c1cnn2ccc(C#N)cc12", "values": [{"measurement": "IC50", "setting": "[1]", "result": 1.3, "unit": "nM"}, {"measurement": "IC50", "setting": "[2]", "result": 60, "unit": "nM"}, {"measurement": "IC50", "setting": "[3]", "result": 140, "unit": "nM"}, {"measurement": "IC50", "setting": "[4]", "result": 0.8, "unit": "nM"}, {"measurement": "IC50", "setting": "[5]", "result": 0.8, "unit": "nM"}, {"measurement": "IC50", "setting": "[6]", "result": 0.3, "unit": "nM"}, {"measurement": "IC50", "setting": "[7]", "result": 11, "unit": "nM"}, {"measurement": "Activity", "setting": "[8]", "result": 65, "unit": "%"}, {"measurement": "Activity", "setting": "[9]", "result": 5, "unit": "%"}, {"measurement": "Activity", "setting": "[10]", "result": 59, "unit": "%"}, {"measurement": "Activity", "setting": "[11]", "result": 13, "unit": "%"}, {"measurement": "Activity", "setting": "[12]", "result": 18, "unit": "%"}, {"measurement": "Activity", "setting": "[13]", "result": 15, "unit": "%"}, {"measurement": "Activity", "setting": "[14]", "result": 59, "unit": "%"}, {"measurement": "Activity", "setting": "[15]", "result": 76, "unit": "%"}, {"measurement": "Activity", "setting": "[16]", "result": 14, "unit": "%"}, {"measurement": "Activity", "setting": "[17]", "result": 16, "unit": "%"}, {"measurement": "Activity", "setting": "[18]", "result": 2, "unit": "%"}, {"measurement": "Activity", "setting": "[19]", "result": "> 15", "unit": "%"}, {"measurement": "IC50", "setting": "[20]", "result": 82, "unit": "nM"}, {"measurement": "IC50", "setting": "[21]", "result": 49, "unit": "nM"}, {"measurement": "Tmax", "setting": "[22]", "result": 5, "unit": "min"}, {"measurement": "Cmax", "setting": "[23]", "result": 7.58, "unit": "µM"}, {"measurement": "half-life", "setting": "[24]", "result": 67.8, "unit": "min"}, {"measurement": "Activity", "setting": "[25]", "result": 43.8, "unit": "%"}, {"measurement": "inhibition in vivo at 30 mg/kg", "setting": "[26]", "result": 49.9, "unit": "%"}, {"measurement": "Activity", "setting": "[27]", "result": 20, "unit": "%"}]}]}
